# Results: ChEMBL document CHEMBL1141192 (J Med Chem, 2005)
# Tests used:
# [1] = tested on: Rattus norvegicus; assay: Hyperalgesia in male SD rat administered 2 hrs after carrageenan injection, analgesia tested at 6 hrs; format: functional, Sprague-Dawley
# Summary of the method: (§1)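 Fasted male SD rats (94–118 g); compound suspended in 0.1% MC, given orally at 1, 3 and 10 mg/kg either 1 h before (prophylactic) or 2 h after (therapeutic) intraplantar carrageenan (1%, 100 μL/paw). Mechanical threshold read by Randall-Selitto analgesimeter at 3, 4, 5 and 6 h post-carrageenan.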
# [2] = species on record: Rattus norvegicus; assay: Rotarod test in rat at 1 hr; format: functional; details: Sprague-Dawley
# Summary of the method: (§2)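 Fasted male SD rats (94–104 g), n = 6 per dose group, given 10–300 mg/kg po in 0.1% MC after training on a 5 rpm rotorod; walking time recorded at 0, 0.5, 1, 2 and 5 h post-dose, 150 s cutoff.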
# [3] = Maximum concentration in rat at 3 mg/kg, po; format: ADME, organism-based; design: dose 3 mg/kg, route oral; details: in vivo
# Summary of the method: (§3)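 Compound at 3 mg/kg in 0.1% MC given po or iv to rats or dogs; plasma sampled at 0.25, 0.5, 1, 2, 4, 8 and 24 h; drug levels measured by HPLC.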
# [4] = biological target: Adenosine kinase (Homo sapiens, UniProt P55263); assay: Inhibitory activity against recombinant human adenosine kinase
# Chain of Adenosine kinase (P55263 whole entry): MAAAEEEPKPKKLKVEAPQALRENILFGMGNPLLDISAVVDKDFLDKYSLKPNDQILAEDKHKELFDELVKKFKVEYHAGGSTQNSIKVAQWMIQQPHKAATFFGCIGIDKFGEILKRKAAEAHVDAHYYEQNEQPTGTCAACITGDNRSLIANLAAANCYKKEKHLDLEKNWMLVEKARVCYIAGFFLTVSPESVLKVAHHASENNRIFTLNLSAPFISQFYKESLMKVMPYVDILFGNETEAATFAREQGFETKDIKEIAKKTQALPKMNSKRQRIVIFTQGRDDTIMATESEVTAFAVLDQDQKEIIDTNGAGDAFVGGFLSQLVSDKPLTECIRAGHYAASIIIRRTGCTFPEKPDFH
# [5] = tested on: Rattus norvegicus; assay: Hyperalgesia in male SD rat administered 1 hr before carrageenan injection, analgesia tested at 5 hrs; format: functional, Sprague-Dawley; summary of the method: as §1
# [6] = Half life in dog at 3 mg/kg, po; format: ADME, organism-based, Canis lupus familiaris; design: dose 3 mg/kg, route oral; details: in vivo; summary of the method: as §3
# [7] = tested on: Canis familiaris; assay: Volume of distribution in dog at 3 mg/kg, po; format: ADME, organism-based, Canis lupus familiaris; design: dose 3 mg/kg, route oral; details: in vivo; summary of the method: as §3
# [8] = species on record: Rattus norvegicus; assay: Rotarod test in rat at 2 hrs; format: functional; details: Sprague-Dawley; summary of the method: as §2
# [9] = Oral bioavailability in rat at 3 mg/kg, po; format: ADME, organism-based; details: in vivo; summary of the method: as §3
# [10] = species on record: Rattus norvegicus; assay: Inhibition of formalin induced paw pain in male SD rat; format: functional; details: Sprague-Dawley
# Summary of the method: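 Fasted male SD rats (4 weeks, 105–115 g), six per dose group; compound in 0.1% MC po at 0.3, 1, 3 and 10 mg/kg, 15 min before 50 μL of 2% formalin s.c. into right hindpaw plantar surface.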
# [11] = Half life at early phase in rat at 3 mg/kg, po; format: ADME, organism-based; design: dose 3 mg/kg, route oral; details: in vivo; summary of the method: as §3
# [12] = Time taken to achieve maximum concentration in rat at 3 mg/kg, po; format: ADME, organism-based; design: dose 3 mg/kg, route oral; details: in vivo; summary of the method: as §3
# [13] = Metabolic stability by incubation with human liver microsomes; format: ADME, Microsome
# [14] = Clearance in rat at 3 mg/kg, po; format: ADME, organism-based; design: dose 3 mg/kg, route oral; details: in vivo; summary of the method: as §3
# [15] = AUC (0-24) in rat at 3 mg/kg, po; format: ADME, organism-based; design: time < 24 hr, dose 3 mg/kg, route oral; details: plasma
# [16] = tested on: Rattus norvegicus; assay: Inhibition of the licking and biting response at 20 mg/kg, po in rat by formalin paw antinociceptive assay; format: functional; details: Sprague-Dawley
# Summary of the method: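 Screening: fasted male SD rats (105–115 g), three per compound, 20 mg/kg po in 0.1% MC 15 min before 2% formalin (50 μL s.c., right hindpaw). Licking/biting scored 5 s per 30 s; percent inhibition reported for 2nd phase (15–30 min); positive control 5 mg/kg po each run.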
# [17] = tested on: Rattus norvegicus; assay: Toxicity in rat liver administered at 75 umol/kg, iv; format: organism-based; details: in vivo
# Summary of the method: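 Three male rats given 75 μmol/kg total iv in 75:25 PEG-400/saline as two 40-min infusions 12 h apart; serum taken 24 h after first infusion for bilirubin, SGOT, SGPT, creatine, GGT, albumin, glucose, BUN and ALP.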
# [18] = tested on: Rattus norvegicus; assay: Hyperalgesia in male SD rat administered 2 hrs after carrageenan injection, analgesia tested at 5 hrs; format: functional; details: Sprague-Dawley; summary of the method: as §1
# [19] = tested on: Rattus norvegicus; assay: Hyperalgesia in male SD rat administered 2 hrs after carrageenan injection, analgesia tested at 3 hrs; format: functional; details: Sprague-Dawley; summary of the method: as §1
# [20] = Time taken to achieve maximum concentration in dog at 3 mg/kg, po; format: ADME, organism-based, Canis lupus familiaris; design: dose 3 mg/kg, route oral; details: in vivo; summary of the method: as §3
# [21] = species on record: Rattus norvegicus; assay: Rotarod test in rat at 0.5 hrs; format: functional; details: Sprague-Dawley; summary of the method: as §2
# [22] = tested on: Rattus norvegicus; assay: Hyperalgesia in male SD rat administered 1 hr before carrageenan injection, analgesia tested at 3 hrs; format: functional; details: Sprague-Dawley; summary of the method: as §1
# [23] = Solubility in water at pH 7.4
# [24] = Half life at late phase in rat at 3 mg/kg, po; format: ADME, organism-based; design: dose 3 mg/kg, route oral; details: in vivo; summary of the method: as §3
# [25] = Clearance in dog at 3 mg/kg, po; format: ADME, organism-based, Canis lupus familiaris; design: dose 3 mg/kg, route oral; details: in vivo; summary of the method: as §3
# [26] = tested on: Rattus norvegicus; assay: Hyperalgesia in male SD rat administered 2 hrs after carrageenan injection, analgesia tested at 4 hrs; format: functional; details: Sprague-Dawley; summary of the method: as §1
# [27] = species on record: Rattus norvegicus; assay: Rotarod test in rat at 5 hrs; format: functional; details: Sprague-Dawley; summary of the method: as §2
# [28] = AUC (0-24) in dog at 3 mg/kg, po; format: ADME, organism-based, Canis lupus familiaris; design: time < 24 hr, dose 3 mg/kg, route oral; details: plasma
# [29] = tested on: Callitrichinae; assay: Bradykinin-induced licking in male marmoset monkey; format: functional, Callithrix jacchus
# Summary of the method: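 Male marmosets (293–359 g), 4–6 per group, individually housed; dosed po at 0.1, 1.0 and 10 mg/kg in 0.1% MC (vehicle control). 60 min post-dose, 100 μL of 1 mM bradykinin in saline injected i.pl. into foot pad. Response scored 0–3 every 15 s for 15 min from video; ataxia, sedation, emesis monitored. Alternate foot pads, 2-week intervals.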
# [30] = tested on: Rattus norvegicus; assay: Hyperalgesia in male SD rat administered 1 hr before carrageenan injection, analgesia tested at 4 hrs; format: functional; details: Sprague-Dawley; summary of the method: as §1
# [31] = Maximum concentration in dog at 3 mg/kg, po; format: ADME, organism-based, Canis lupus familiaris; design: dose 3 mg/kg, route oral; details: in vivo; summary of the method: as §3
# [32] = tested on: Rattus norvegicus; assay: Volume of distribution in rat at 3 mg/kg, po; format: ADME, organism-based; design: dose 3 mg/kg, route oral; details: in vivo; summary of the method: as §3
compound,measurement,setting,value
C[C@H]1O[C@@H](n2cc(-c3ccccc3)c3c(NCC(=O)NC4CC4)ncnc32)[C@H](O)[C@@H]1O,Inhibition,[1],<50%
same,ED50,[2],> 300 mg/kg
same,Cmax,[3],0.66 µg/mL
same,IC50,[4],3 nM
same,Inhibition,[5],<50%
same,half-life,[6],2 h
same,Vdss,[7],6.3 L/kg
same,ED50,[8],102 mg/kg
same,bioavailability,[9],128%
same,ED50,[10],2.5 mg/kg
same,half-life,[11],0.3 h
same,Tmax,[12],0.3 h
same,half-life,[13],3.3 h
same,CL/F,[14],3.4 L/h/kg
same,AUC at 24 h,[15],0.981 µg·h/mL
same,inhibition in vivo at 20 mg/kg,[16],66%
same,Activity,[17],Non-toxic
same,ED50,[18],6.5 mg/kg
same,ED50,[19],1.6 mg/kg
same,Tmax,[20],0.3 h
same,ED50,[21],> 300 mg/kg
same,ED50,[22],2.6 mg/kg
same,solubility,[23],0.032 mg/mL
same,half-life,[24],5.2 h
same,CL/F,[25],2.1 L/h/kg
same,ED50,[26],4.1 mg/kg
same,ED50,[27],62 mg/kg
same,AUC at 24 h,[28],1.49 µg·h/mL
same,ED50,[29],0.9 mg/kg
same,ED50,[30],3.8 mg/kg
same,Cmax,[31],0.518 µg/mL
same,Vdss,[32],3.3 L/kg
